RAM inhibit = yeast RAM network inhibition. S. cerevisiae dse1pr::URA3 reporter, 5-FOA growth OD615, 2 d; analog-sensitive cbk1-as2 kinase mutant strain. inhibition, % at 50 µM. 190,000 tested, 1.8% active;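 active = inhibition above a set limit, 3 SD over mean compound inhibition, cut at about 8.4% in these data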;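 note: 0% = DMSO-only wells with no growth and 100% = 10 µM 1-NA-PP1 full growth; inhibition rescues growth on 5-FOA so higher OD means more RAM inhibition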
L major viab = reduces viability of Leishmania major promastigotes; resazurin fluorescence viability; 200,000 tested, 9% active; inhibition, % at 10 µM; in the data active = inhibition above about 50%;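 note: promastigotes grown with compound for 44 hours at 28 °C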
ABCB1 inh = inhibitors of human ABCB1 transporter, ABCG2 counter-screen; inhibition, % at 6.6 µM; CCRF-Adr cells, JC-1 efflux, flow cytometry; 190,000 tested, 0.067% active; in the data active = inhibition above about 40%;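 note: 0% = vehicle and 100% = reference inhibitor; higher value means more JC-1 retained so stronger ABCB1 efflux block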
WT yeast gro inh = growth inhibition of WT yeast, mitochondrial fusion screen; inhibition, % at 10 µM; 190,000 tested, 2.1% active; mitochondrial fusion phenotypic screen, WT strain; in the data active = inhibition above about 58%; tested in S. cerevisiae
ABCG2 inh = human ABCG2 inhibition, ABCB1 as counter-screen; inhibition, % at 6.6 µM; AID 1325; 190,000 tested, 0.1% active; IgMXP3 cells, JC-1 efflux, flow cytometry; Q9UNQ0;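 active = inhibition above 80%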;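 note: 0% = DMSO and 100% = nicardipine control wells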
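Test system: IgMXP3 (ABCG2) plus far-red-tagged CCRF-Adr (ABCB1) cells. Reagent: JC-1 dye as substrate. Timing: 10 min exposure at 25 °C with rotation, no wash. Measured by: flow cytometric JC-1 green MFI at 530 nm. Read-out: percent efflux inhibition, scaled nicardipine 100% to DMSO 0%. Control set: nicardipine and DMSO wells.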
Active calls of the source: *; x = not tested or not shown. An excerpt weighted towards active compounds, which were near 12% of everything screened.

SMILES | RAM inhibit | L major viab | ABCB1 inh | WT yeast gro inh | ABCG2 inh
COc1cccc(C(=O)N2CCN(C3CCN(Cc4ccccc4)CC3)CC2)c1 | 2 | 90* | 0 | 12 | 3
CCN(C(=O)c1ccc(C)c(Br)c1)c1ccccc1 | 0 | 17 | 2 | 11 | 12
OCCN1CCN(CCCc2c3c(cc4c2CCC4)CCC3)CC1 | 3 | 86* | 1 | -9 | -7
CCOC(=O)c1cn(-c2nc(-c3ccc(Cl)c(Cl)c3)cs2)c2c(F)c(N3CCOCC3)c(F)cc2c1=O | 9.7* | 0 | 1 | -24 | 3
O=C(O)c1ccc(NC(=S)NC(=O)c2ccc(-c3ccccc3)cc2)cc1 | 1 | -1 | -1 | -3 | 1
COCCCNCCCCOc1ccc(Br)cc1C | 1 | 99* | 0 | 32 | 3
O=C(NCCCn1ccnc1)C(=O)NCC1OCCCN1S(=O)(=O)c1ccc(Cl)cc1 (configuration not stated) | 0 | 51* | 0 | -8 | 3
CC(OC(=O)c1ccccc1Oc1ccccc1)C(=O)NC1CC1 (configuration not stated) | 3 | 4 | 2 | -10 | 4
COc1ccccc1OCCCCNC(C)(C)C | 0 | 5 | 0 | 34 | 1
COc1cc2cc(CN(Cc3nnnn3Cc3ccco3)C3CCCCC3)c(=O)[nH]c2cc1OC | 1 | 3 | 1 | 57 | 2
COc1cc(C2NC(=S)NC3=C2CCc2ccccc23)cc(OC)c1OC (configuration not stated) | 4 | 4 | 0 | -4 | 0
O=C(C1CC12CCCC2)N1CCC(CO)(Cc2ccccc2Cl)CC1 (configuration not stated) | 0 | -5 | 0 | 18 | 2
CCc1ccccc1NCC(=O)Nc1ccc(Cl)c(C(F)(F)F)c1 | 4 | 49 | 0 | 80* | 0
COc1ccccc1CN1C(=O)c2ccccc2C1C(=O)NC1CCC(C)CC1 (configuration not stated) | 1 | 7 | 1 | 9 | 1
COc1ccc(C(=O)N2CCN(c3ccc([N+](=O)[O-])c(NCCc4ccc(OC)c(OC)c4)c3)CC2)cc1 | 4 | 14 | 24 | 6 | 15
CC(=O)c1ccc(NC(=S)NNC(=O)c2ccncc2)cc1 | 0 | -2 | 0 | -1 | 7
COC(=O)C1C(=O)NC(SC)=C(C#N)C1c1ccccc1F (configuration not stated) | 0 | 82* | 0 | -7 | 42
O=C(CC1S/C(=N/N=C/c2c[nH]c3ccccc23)NC1=O)Nc1ccccc1 (configuration not stated) | 6 | 79* | 1 | 3 | 6
Cc1ccccc1-n1c(C)cc(/C=N/NC(=O)c2ccncc2)c1C | 0 | 4 | 1 | 9 | 4
O=C(N/N=C/c1cn(-c2ccccc2)nc1-c1cccs1)c1ccccc1F | 0 | 12 | 4 | 42 | 17
O=C(CSc1oc(-c2cccs2)nc1S(=O)(=O)c1ccc(F)cc1)NCC1CCCO1 (configuration not stated) | 9.1* | -1 | 1 | 2 | 3
Cc1c(-n2c(-c3ccccc3)nc3ccccc3c2=O)c(=O)n(-c2ccccc2)n1C | 4 | 0 | -1 | -3 | -1
CCC(C)(C)NC(=O)CN(C(=O)c1csnn1)c1ccccc1-c1ccccc1 | 4 | 3 | 1 | 7 | 4
CC(/C=N/Nc1nnc(C)c(=O)[nH]1)=C\c1ccccc1 | 5 | 5 | 0 | -4 | 0
CCOC(=O)c1sc2nc(NC(=O)C3CC3)sc2c1C | 2 | 2 | 0 | 1 | 8
SMILES | RAM inhibit | L major viab | ABCB1 inh | WT yeast gro inh | ABCG2 inh
O=C(Nc1cccn(Cc2cccc(F)c2)c1=O)NC1CCCCC1 | 1 | 83* | 2 | -7 | 20
COc1ccc(CCN2CC(C(=O)NC3CCCCC3)CC2=O)cc1OC (configuration not stated) | 1 | -14 | 0 | 0 | 7
Cc1ccccc1OCC(=O)N/N=C/c1cccc(Oc2ccc([N+](=O)[O-])cc2[N+](=O)[O-])c1 | 2 | 74* | 1 | 16 | 4
CC[N+]1(C)CC2CCC(C)(C1)C2(C)C (configuration not stated) | 0 | 0 | 1 | 2 | 3
CC1CCc2c(nc3ncnn3c2NCCc2ccccc2F)C1 (configuration not stated) | 2 | 18 | -2 | 5 | 38
CCC(=O)N1CCN(c2cc(N3CCN(C)CC3)c(F)cc2[N+](=O)[O-])CC1 | 0 | 38 | 1 | 9 | 4
O=C(c1ccc(-c2ccccc2)cc1)N1CCC(C(=O)N2CCCC2)CC1 | 1 | -8 | 1 | 11 | 7
O=[N+]([O-])c1ccc(C=Nc2ccc(Cl)c([N+](=O)[O-])c2)s1 | -1 | 100* | 0 | 14 | 3
Cc1cc(C)c(OCC(O)CN2CCN(c3ccccn3)CC2)c(C)c1 (configuration not stated) | 0 | -4 | 1 | 5 | 4
CC1=CC(C)(C)N2C(=O)C3(SCC(=O)N3c3ccc(F)cc3)c3cc(C)cc1c32 (configuration not stated) | 4 | 92* | 5 | 29 | 5
Cc1cccc(C(C)Nc2ccc([N+](=O)[O-])cn2)c1 (configuration not stated) | 0 | 33 | 1 | 11 | 2
Cc1cccc(C(=O)OCC(=O)NC(C)CCc2ccccc2)c1 (configuration not stated) | 10* | 5 | 1 | 0 | 6
CCCCOc1ccc(CN2CCCCC2)cc1 | 1 | 93* | 0 | 9 | 0
CCc1ccc(NC(=S)Nc2cccc3cnccc23)cc1 | 1 | 2 | 0 | 61* | 2
O=C(NCc1ccccc1)c1cccc(COc2cccc(Cl)c2)c1 | 9.2* | 2 | 0 | 67* | 6
O=C(COc1ccc(-c2ccccc2)cc1)N/N=C/c1ccccc1Br | 6 | -3 | 0 | 12 | 0
CCc1c(C)nc2cc(-c3ccc(OC)c(OC)c3)nn2c1NCC1CC1 | -1 | 101* | 2 | 27 | 4
COC(=O)N/N=C/c1c(C)c(C(=O)c2ccc(F)cc2)n2ccccc12 | 0 | 7 | 2 | -8 | 8
CC(C)(C)c1ccc(OCc2ccc(C(=O)N/N=C3\CC4CC=CC34)cc2)cc1 (configuration not stated) | -1 | -2 | -1 | 72* | -4
CC1=NN(C(C#N)c2c(C)nn(Cc3ccccc3)c2C)C(C)(C)C1 (configuration not stated) | 1 | 1 | 1 | 1 | 6
CC1CCCCC1NC(=O)NC(=O)CCl (configuration not stated) | 2 | 98* | 0 | -11 | 0
COc1ccc(CNCc2cccc(Cl)c2)cc1 | 1 | 66* | 0 | 3 | -1
CC1CCN(c2ncnc3c2cnn3Cc2ccc(Cl)cc2)CC1 | 0 | -2 | 5 | 63* | 47
O=C(CCc1ccccc1)N1CCN(c2ccccn2)CC1 | 2 | 52* | 1 | -13 | 14
Oc1ccccc1N=Cc1ccc[nH]1 | 0 | 100* | 1 | 48 | 2
S=C1NCCNC(=S)NCCOCCOCCOCCN1 | -1 | 6 | 0 | 0 | 0
